This note sets out measurements from publication PMC3783659 (Bioorganic & medicinal chemistry letters, 2013).

Each structure is given as a SMILES string.

The experiment deals with KIX-KID interaction (Homo sapiens, UniProt P16220+Q92793). The experiment in a line: KIX-KID split renilla luciferase. Type of experiment: biochemical. In short, it runs like this: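 RLuc split into N-terminal (RLucN) and C-terminal (RLucC) halves. RLucC-KIX and KID-RLucN fusions combined with a range of test compound concentrations (top 50 or 100 μM) at 4 °C. Residual RLuc luminescence read after 20 h. Stocks in DMSO, or DMF for one unstable compound. IC50 in μM from at least two independent experiments, each in duplicate.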
KIX-KID interaction, sequence (Q92793 587-666 limits assumed): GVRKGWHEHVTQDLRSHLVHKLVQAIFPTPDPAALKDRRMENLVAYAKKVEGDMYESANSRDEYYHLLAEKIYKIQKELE
KIX-KID interaction, sequence (P16220 87-146 limits assumed): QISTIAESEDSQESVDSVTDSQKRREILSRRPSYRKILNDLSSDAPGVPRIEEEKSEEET

Regarding `O=[N+]([O-])c1cc(NCc2cccc3nonc23)ccc1Cl` [9a], the “KIX-KID inhibition (IC50)” value (split RLuc assay, 4 °C, 20 h incubation, mean ± SD) is “inactive”. Consider `O=[N+]([O-])c1ccc(Sc2cccc[n+]2[O-])c2nonc12` [compound 1, 2-[(7-nitrobenzo[c][1,2,5]oxadiazol-4-yl)thio]pyridine 1-oxide], for which the “Inhibition of KIX-KID interaction in initial screen” value (NCI diversity set screen at 10 μM) is reported as “consistently shown to efficaciously inhibit KIX-KID interaction”.
